Measured values: ChEMBL document CHEMBL3132745, “Synthesis and Antimicrobial Activities of His(2-aryl)-Arg and Trp-His(2-aryl) Classes of Dipeptidomimetics” (Medchemcomm, 2014)
≈ marks a conversion by molar mass, not a printed value. Calls of active or inactive are those of the source. Residues, ends and D or L forms follow the SMILES beside them. *: point of attachment. Boc = CC(C)(C)OC(=O)*; NHBn = c1ccc(CN*)cc1

Columns and labels:
[1] = Selectivity index, ratio of cytotoxicity against pig LLC-PK1 cells to IC50 for Cryptococcus neoformans ATCC 90113; assay type: toxicity, cell-based; conditions: read-out: Selectivity Index
[2] = Selectivity index, ratio of cytotoxicity against african green monkey Vero cells to IC50 for Cryptococcus neoformans ATCC 90113; assay type: toxicity, cell-based; conditions: read-out: Selectivity Index
[3] = Selectivity index, ratio of cytotoxicity against human SKOV3 cells to IC50 for Cryptococcus neoformans ATCC 90113; assay type: toxicity, cell-based, SK-OV-3; conditions: read-out: Selectivity Index
[4] = Selectivity index, ratio of cytotoxicity against human BT549 cells to IC50 for Cryptococcus neoformans ATCC 90113; assay type: toxicity, cell-based, BT-549; conditions: read-out: Selectivity Index
[5] = Selectivity index, ratio of cytotoxicity against human KB cells to IC50 for Cryptococcus neoformans ATCC 90113; assay type: toxicity, cell-based; conditions: read-out: Selectivity Index
[6] = Selectivity index, ratio of cytotoxicity against human SK-MEL cells to IC50 for Cryptococcus neoformans ATCC 90113; assay type: toxicity, cell-based; conditions: read-out: Selectivity Index
LLC-PK1 = assay: Cytotoxicity against pig LLC-PK1 cells assessed as cell viability after 48 hrs by neutral red uptake assay; assay type: cell-based, Sus scrofa; conditions: llc-pk1, 48 h
Method in brief: (§1)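 Neutral red uptake assay on human cancer lines (SK-MEL, KB, BT-549, SK-OV-3) and noncancerous mammalian cells (VERO, LLC-PK1). Highest tested concentration was 10 µg/mL.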

Vero = assay: Cytotoxicity against african green monkey Vero cells assessed as cell viability after 48 hrs by neutral red uptake assay; assay type: cell-based; conditions: chlorocebus sabaeus; method in brief: as §1
SK-OV-3 = assay: Cytotoxicity against human SKOV3 cells assessed as cell viability after 48 hrs by neutral red uptake assay; assay type: cell-based; conditions: sk-ov-3, 48 h; method in brief: as §1
KB = assay: Cytotoxicity against human KB cells assessed as cell viability after 48 hrs by neutral red uptake assay; assay type: cell-based; method in brief: as §1
BT-549 = assay: Cytotoxicity against human BT549 cells assessed as cell viability after 48 hrs by neutral red uptake assay; assay type: cell-based; conditions: bt-549, 48 h; method in brief: as §1
SK-MEL = assay: Cytotoxicity against human SK-MEL cells assessed as cell viability after 48 hrs by neutral red uptake assay; assay type: cell-based; method in brief: as §1
Escherichia coli = assay: Antibacterial activity against Escherichia coli ATCC 35218 assessed as growth inhibition after 16-20 hrs by CLSI method; assay type: functional, organism-based
Aspergillus fumigatus = assay: Antifungal activity against Aspergillus fumigatus assessed as growth inhibition; assay type: functional, organism-based
Pichia kudriavzevii = assay: Antifungal activity against Candida krusei assessed as growth inhibition; assay type: functional, organism-based
Nakaseomyces glabratus = assay: Antifungal activity against Candida glabrata assessed as growth inhibition; assay type: functional, organism-based
Candida albicans = assay: Antifungal activity against Candida albicans assessed as growth inhibition; assay type: functional, organism-based
Cryptococcus neoformans = assay: Antifungal activity against Cryptococcus neoformans ATCC 90113 assessed as growth inhibition after 70-74 hrs by CLSI method; assay type: functional, organism-based
Staphylococcus aureus [7] = assay: Antibacterial activity against methicillin-resistant Staphylococcus aureus ATCC 33591 assessed as growth inhibition after 16-20 hrs by CLSI method; assay type: functional, organism-based
Staphylococcus aureus [8] = assay: Antibacterial activity against Staphylococcus aureus ATCC 29213 assessed as growth inhibition after 16-20 hrs by CLSI method; assay type: functional, organism-based
[9] = Cryptococcus neoformans, ATCC 90113
[10] = Cryptococcus neoformans, ATCC 90113, read-out: IC50

SMILES | selectivity ratio [1] | selectivity ratio [2] | selectivity ratio [3] | selectivity ratio [4] | selectivity ratio [5] | selectivity ratio [6] | Activity (LLC-PK1) | Activity (Vero) | Activity (SK-OV-3) | Activity (KB) | Activity (BT-549) | Activity (SK-MEL) | growth inhibition (GI) (Escherichia coli) | growth inhibition (GI) (Aspergillus fumigatus) | growth inhibition (GI) (Pichia kudriavzevii) | growth inhibition (GI) (Nakaseomyces glabratus) | growth inhibition (GI) (Candida albicans) | MFC (Cryptococcus neoformans; [9]) | MIC (Cryptococcus neoformans; [9]) | IC50 (Cryptococcus neoformans; [10]) | also measured
N=C(N)NCCC[C@H](NC(=O)[C@@H](N)Cc1c[nH]c(-c2cccc3ccccc23)n1)C(=O)NCc1ccccc1 | > 16.1 | > 16.1 | > 16.1 | > 16.1 | > 16.1 | > 16.1 | > 10 µg/mL | > 10 µg/mL | > 10 µg/mL | > 10 µg/mL | > 10 µg/mL | > 10 µg/mL | inactive | inactive | inactive | inactive | inactive | 1.25 mg/L (≈ 2.37 µM) | 1.25 mg/L (≈ 2.37 µM) | 0.62 mg/L (≈ 1.18 µM) | 
COc1ccc(-c2nc(C[C@H](NC(=O)OC(C)(C)C)C(=O)N[C@@H](CCCNC(=N)N)C(=O)NCc3ccccc3)c[nH]2)cc1 | > 1.7 | > 1.7 | > 1.7 | > 1.7 | > 1.7 | > 1.7 | > 10 µg/mL | > 10 µg/mL | > 10 µg/mL | > 10 µg/mL | > 10 µg/mL | > 10 µg/mL | inactive | inactive | inactive | inactive | inactive | 10 mg/L (≈ 16.5 µM) | 10 mg/L (≈ 16.5 µM) | 5.77 mg/L (≈ 9.51 µM) | 
Cc1ccc(-c2nc(C[C@H](N)C(=O)N[C@@H](CCCNC(=N)N)C(=O)NCc3ccccc3)c[nH]2)cc1 | > 4.7 | > 4.7 | > 4.7 | > 4.7 | > 4.7 | > 4.7 | > 10 µg/mL | > 10 µg/mL | > 10 µg/mL | > 10 µg/mL | > 10 µg/mL | > 10 µg/mL | inactive | inactive | inactive | inactive | inactive | 2.5 mg/L (≈ 5.1 µM) | 2.5 mg/L (≈ 5.1 µM) | 2.11 mg/L (≈ 4.3 µM) | 
COC(=O)[C@H](Cc1c[nH]c(-c2ccc(C(C)(C)C)cc2)n1)NC(=O)[C@H](Cc1c[nH]c2ccccc12)NC(=O)OC(C)(C)C |  |  |  |  |  |  | > 10 µg/mL | > 10 µg/mL | > 10 µg/mL | > 10 µg/mL | > 10 µg/mL | > 10 µg/mL | inactive | inactive | inactive | inactive | inactive |  |  | 18.7 mg/L (≈ 31.8 µM) | IC50 (Staphylococcus aureus [7]): Not Active; MBC (Staphylococcus aureus [7]): inactive; MIC (Staphylococcus aureus [7]): inactive; IC50 (Staphylococcus aureus [8]): 15.1 mg/L (≈ 25.6 µM); MBC (Staphylococcus aureus [8]): inactive; MIC (Staphylococcus aureus [8]): inactive; MFC (Cryptococcus neoformans): inactive; MIC (Cryptococcus neoformans): inactive
COC(=O)[C@H](CCCNC(=N)N)NC(=O)[C@@H](N)Cc1c[nH]c(-c2cccc3ccccc23)n1 | > 7.3 | > 7.3 | > 7.3 | > 7.3 | > 7.3 | > 7.3 | > 10 µg/mL | > 10 µg/mL | > 10 µg/mL | > 10 µg/mL | > 10 µg/mL | > 10 µg/mL | inactive | inactive | inactive | inactive | inactive | 2.5 mg/L (≈ 5.54 µM) | 2.5 mg/L (≈ 5.54 µM) | 1.38 mg/L (≈ 3.06 µM) | 
N=C(N)NCCC[C@H](NC(=O)[C@@H](N)Cc1c[nH]c(-c2ccccc2)n1)C(=O)NCc1ccccc1 | > 8.2 | > 8.2 | > 8.2 | > 8.2 | > 8.2 | > 8.2 | > 10 µg/mL | > 10 µg/mL | > 10 µg/mL | > 10 µg/mL | > 10 µg/mL | > 10 µg/mL | inactive | inactive | inactive | inactive | inactive | 2.5 mg/L (≈ 5.25 µM) | 2.5 mg/L (≈ 5.25 µM) | 1.22 mg/L (≈ 2.56 µM) | 
CC(C)(C)OC(=O)N[C@@H](Cc1c[nH]c2ccccc12)C(=O)N[C@@H](Cc1c[nH]c(-c2ccc(C(C)(C)C)cc2)n1)C(=O)NCc1ccccc1 |  |  |  |  |  |  | > 10 µg/mL | > 10 µg/mL | > 10 µg/mL | > 10 µg/mL | > 10 µg/mL | > 10 µg/mL | inactive | inactive | inactive | inactive | inactive |  |  |  | IC50 (Staphylococcus aureus [7]): Not Active; MBC (Staphylococcus aureus [7]): inactive; MIC (Staphylococcus aureus [7]): inactive; IC50 (Staphylococcus aureus [8]): 10.2 mg/L (≈ 15.3 µM); MBC (Staphylococcus aureus [8]): inactive; MIC (Staphylococcus aureus [8]): inactive; IC50 (Cryptococcus neoformans): Not Active; MFC (Cryptococcus neoformans): inactive; MIC (Cryptococcus neoformans): inactive
N[C@@H](Cc1c[nH]c2ccccc12)C(=O)N[C@@H](Cc1c[nH]c(-c2cccc3ccccc23)n1)C(=O)NCc1ccccc1 |  |  |  |  |  |  | > 10 µg/mL | > 10 µg/mL | > 10 µg/mL | > 10 µg/mL | > 10 µg/mL | > 10 µg/mL | inactive | inactive | inactive | inactive | inactive |  |  |  | IC50 (Cryptococcus neoformans): Not Active; MFC (Cryptococcus neoformans): inactive; MIC (Cryptococcus neoformans): inactive
CC(C)(C)OC(=O)N[C@@H](Cc1c[nH]cn1)C(=O)N[C@@H](CCCNC(=N)N)C(=O)NCc1ccccc1 (Boc-His-Arg-NHBn) |  |  |  |  |  |  | > 10 µg/mL | > 10 µg/mL | > 10 µg/mL | > 10 µg/mL | > 10 µg/mL | > 10 µg/mL | inactive | inactive | inactive | inactive | inactive |  |  |  | IC50 (Cryptococcus neoformans): Not Active; MFC (Cryptococcus neoformans): inactive; MIC (Cryptococcus neoformans): inactive
COC(=O)[C@H](Cc1c[nH]c(-c2ccc(-c3ccccc3)cc2)n1)NC(=O)[C@H](Cc1c[nH]c2ccccc12)NC(=O)OC(C)(C)C |  |  |  |  |  |  | > 10 µg/mL | > 10 µg/mL | > 10 µg/mL | > 10 µg/mL | > 10 µg/mL | > 10 µg/mL | inactive | inactive | inactive | inactive | inactive |  |  |  | IC50 (Staphylococcus aureus [7]): Not Active; MBC (Staphylococcus aureus [7]): inactive; MIC (Staphylococcus aureus [7]): inactive; IC50 (Staphylococcus aureus [8]): 19 mg/L (≈ 31.2 µM); MBC (Staphylococcus aureus [8]): inactive; MIC (Staphylococcus aureus [8]): inactive; IC50 (Cryptococcus neoformans): Not Active; MFC (Cryptococcus neoformans): inactive; MIC (Cryptococcus neoformans): inactive
COC(=O)[C@H](CCCNC(=N)N)NC(=O)[C@@H](N)Cc1c[nH]c(-c2ccc(C(C)(C)C)cc2)n1 |  |  |  |  |  |  | > 10 µg/mL | > 10 µg/mL | > 10 µg/mL | > 10 µg/mL | > 10 µg/mL | > 10 µg/mL | inactive | inactive | inactive | inactive | inactive | 20 mg/L (≈ 43.7 µM) | 20 mg/L (≈ 43.7 µM) | 10.2 mg/L (≈ 22.2 µM) | 
